From ChEMBL document CHEMBL2429868, “Structural optimization of quinolon-4(1H)-imines as dual-stage antimalarials: toward increased potency and metabolic stability” (J Med Chem, 2013)
Values after ≈ are worked out from the molar mass of the structure shown. Active and inactive are the calls of the source. No cut-off for these calls is given here.

Experiments:
[1] = Inhibition of hemozoin-like crystal formation at 1 to 1000 uM after 5 days; format: functional
How it was run: (§1)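 Hemozoin-like crystal stock sonicated 3 min and diluted in broth to 2 μM final (heme equivalents). Compounds from 25 mM DMSO stocks were 0.22-μm filtered and dosed at 0–1000 μM final. Incubated 37 °C, 5% CO2, 5 days, then scored for presence or absence of crystal growth. Run in triplicate.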

Plasmodium berghei [2] = test: Antiplasmodial activity against liver stage of Plasmodium berghei infected in human HuH7 cells assessed as parasite growth inhibition incubated for 1 hr prior to parasite infection measured after 48 hrs; format: functional, organism-based; details: Huh-7, Liver
How it was run: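 Huh-7 cells (12 × 10^3/well) seeded the day before, given compound (10 mM MeOH stock diluted in medium) 1 h before adding 10 000 P. berghei PbGFP-Luccon sporozoites/well from mosquito salivary glands, then spun 1700g 5 min. Medium with compound renewed at 24 h. Luminescence read 48 h post-infection; IC50 by nonlinear regression of normalized dose–response.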

[3] = Metabolic stability in rat liver microsomes assessed as compound remaining at 1 uM after 6 hrs by HPLC analysis in presence of NADPH-regenerating system; format: ADME, Microsome; details: read-out: Stability
How it was run: (§2)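 Compound at 1 μM incubated at 37 °C with pooled rat liver microsomes (0.2 mg protein/mL) in 10 mM phosphate buffer, pH 7.4. Reaction started with NADPH-regenerating system A (NADP+, glucose 6-phosphate, MgCl2) plus B (glucose 6-phosphate dehydrogenase); no-cofactor runs used water instead. Remaining compound measured after 6 h by RP-18 HPLC in acetonitrile/water 25:75, 1 mL/min.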

Liver microsomes [4] = test: Metabolic stability in rat liver microsomes assessed as compound remaining at 1 uM after 6 hrs by HPLC analysis in absence of NADPH-regenerating system; format: ADME, Microsome; how it was run: as §2
Plasmodium falciparum [5] = test: Antiplasmodial activity against Plasmodium falciparum 3D7 transfected with yeast GFP-tagged DHODH assessed as parasite growth inhibition; format: functional, organism-based
Plasmodium falciparum [6] = test: Inhibition of Plasmodium falciparum cytochrome bc1 complex using decylubiquinol as substrate at <= 10 uM by UV-visible spectrophotometric analysis
[7] = Selectivity index, ratio of EC50 for HEK293T cells to IC50 for blood stage of chloroquine-resistant Plasmodium falciparum W2 infected in human RBC; format: functional, HEK-293T
How it was run: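 Ratio of two values. EC50: HEK293T cells seeded the previous day in RPMI 1640/10% FBS, given serial DMSO-diluted compound for 48 h at 37 °C, 5% CO2, then MTT for 3 h; formazan read at 570 nm and EC50 fitted by nonlinear regression. IC50: 48 h W2 blood-stage growth in human RBCs, scored by YOYO-1 flow cytometry.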

HEK-293T = test: Cytotoxicity against HEK293T cells; format: cell-based; details: Homo sapiens
How it was run: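 HEK293T seeded the day before in RPMI 1640 with 10% FBS, penicillin/streptomycin and 2 mM L-glutamine. Serial dilutions from DMSO were added for 48 h at 37 °C, 5% CO2. Then MTT for 3 h, formazan taken up in DMSO, absorbance read at 570 nm. EC50 by nonlinear regression of the concentration–response curve.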

Plasmodium falciparum [8] = test: Antiplasmodial activity against Plasmodium falciparum 3D7 assessed as parasite growth inhibition; format: functional, organism-based
Plasmodium falciparum [9] = test: Antiplasmodial activity against blood stage of chloroquine-resistant Plasmodium falciparum W2 infected in human RBC assessed as parasite growth inhibition after 48 hrs by flow cytometric analysis; format: functional, organism-based; details: W2, 48 h
Plasmodium berghei [10] = test: Potency index, ratio of primaquine IC50 to compound IC50 for liver stage of Plasmodium berghei infected in human HuH7 cells; format: functional, Huh-7
[11] = Chemical stability in aqueous buffer at pH 7.4 at 37 degC measured for 10 days; format: physicochemical; details: pH 7.4, 240 h
How it was run: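 Stability tested by holding compound in aqueous buffer at pH 7.4 (and pH 0.3) at 37 °C for 10 days.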

Liver microsomes [12] = test: Drug metabolism in rat liver microsomes assessed as quinoline metabolite formation through N-dealkylation of compound after 6 hrs by mass spectrophotometric analysis; format: ADME, Microsome
Huh-7 = test: Cytotoxicity against human HuH7 cells assessed as cell viability up to 5 uM by AlamarBlue assay; format: cell-based
How it was run: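 Huh-7 hepatoma cells in RPMI 1640 with 10% FCS, nonessential amino acids, glutamine and 10 mM HEPES pH 7, kept at 37 °C, 5% CO2. Treated as in the liver-stage infection assay. Viability read by AlamarBlue per manufacturer's protocol.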

[13] = Inhibition of hemozoin-like crystal formation after 5 days; format: functional; details: 120 h; how it was run: as §1

Compound	IC50 (Plasmodium berghei [2])	remaining at 6 h, 1 µM [3]	Stability (Liver microsomes [4])	Selectivity Index [7]	EC50 (HEK-293T)	IC50 (Plasmodium falciparum [9])	Activity (Huh-7)	other results
GENTAMICIN								inhibition [1]: inactive
CCN(CC)CCCCn1cc/c(=N\c2ccc(-c3ccccc3)cc2)c2ccc(Cl)cc21	2650 nM	62.7%	Stable	>1479	> 100000 nM	67.6 nM		IC50 (Plasmodium falciparum [5]): 68.3 nM; inhibition (Plasmodium falciparum [6]): inactive; IC50 (Plasmodium falciparum [8]): 64.7 nM
CCN(CC)CCCn1cc/c(=N\c2ccc(-c3ccccc3)cc2)c2ccc(Cl)cc21				>662	> 100000 nM	151 nM		
c1ccc(-c2ccc(/N=c3\ccn(CCCN4CCCCC4)c4cc(Nc5ccccn5)ccc34)cc2)cc1	440 nM			21	7340 nM	357 nM		Ratio IC50 (Plasmodium berghei [10]): > 10
Clc1ccc2c(c1)/c(=N/c1ccc(-c3ccccc3)cc1)ccn2CCCN1CCCCC1		75%	Stable	219	21800 nM	99.7 nM	Non-toxic	Stability [11]: Stable; Drug metabolism (Liver microsomes [12]): Active; MIC [13]: 1000 µM (≈ 456 µg/mL)
Clc1ccc2/c(=N/c3ccccc3)ccn(CCCN3CCCCC3)c2c1				>366	> 100000 nM	273 nM	Non-toxic	inhibition [1]: inactive
CCN(CC)CCCCn1cc/c(=N\c2ccc(-c3ccccc3)cc2)c2ccc(C(F)(F)F)cc21		81.5%	Stable	>1988	> 100000 nM	50.3 nM		
Clc1ccc2/c(=N/c3ccc(-c4ccccc4)cc3)ccn(CCCN3CCCCC3)c2c1				290	41800 nM	144 nM		IC50 (Plasmodium falciparum [5]): 52.3 nM; IC50 (Plasmodium falciparum [8]): 73.7 nM
FC(F)(F)c1ccc2/c(=N/c3ccc(-c4ccccc4)cc3)ccn(CCN3CCCC3)c2c1		79%	Stable	>442	> 100000 nM	226 nM	Non-toxic	inhibition [1]: inactive
CCN(CC)CCn1cc/c(=N\c2ccc(-c3ccccc3)cc2)c2ccc(Cl)cc21		68%	Stable	74	37100 nM	498 nM		
Fc1ccc(-c2ccc3/c(=N/c4ccc(-c5ccccc5)cc4)ccn(CCCN4CCCCC4)c3c2)cc1	2070 nM			138	7630 nM	55.4 nM	Non-toxic	MIC [13]: 500 µM (≈ 258 µg/mL)
CCN(CC)CCn1cc/c(=N\c2ccc(-c3ccccc3)cc2)c2ccc(C(F)(F)F)cc21	4610 nM	80.4%	Stable	73	38500 nM	525 nM	Non-toxic	inhibition [1]: inactive
Clc1ccc2/c(=N/c3ccc(Oc4ccccc4)cc3)ccn(CCCN3CCCCC3)c2c1		73%	Stable	191	30600 nM	160 nM	Non-toxic	MIC [13]: 500 µM (≈ 236 µg/mL)
Clc1ccc(/N=c2\ccn(CCCN3CCCCC3)c3cc(Cl)ccc23)cc1	2700 nM			>386	> 100000 nM	259 nM	Non-toxic	inhibition [1]: inactive
FC(F)(F)c1ccc2c(c1)/c(=N/c1ccc(-c3ccccc3)cc1)ccn2CCCN1CCCCC1				38	23700 nM	631 nM	Non-toxic	MIC [13]: 1000 µM (≈ 490 µg/mL)
CCN(CC)CCCC(C)Nc1ccnc2cc(Cl)ccc12 (stereo not given) [CHLOROQUINE]								MIC [13]: 125 µM (≈ 40 µg/mL)
FC(F)(F)c1ccc2/c(=N/c3ccc(-c4ccccc4)cc3)ccn(CCCN3CCCCC3)c2c1		65%	Stable	158	56800 nM	360 nM		IC50 (Plasmodium falciparum [5]): 195 nM; IC50 (Plasmodium falciparum [8]): 136 nM
Fc1ccc(-c2ccc3/c(=N/c4ccccc4)ccn(CCCN4CCCCC4)c3c2)cc1	1380 nM			>463	> 100000 nM	216 nM		
Cc1ccc(/N=c2\ccn(CCCN3CCCCC3)c3cc(Cl)ccc23)cc1				>302	> 100000 nM	331 nM		
Clc1ccc2/c(=N/c3ccc(Br)cc3)ccn(CCCN3CCCCC3)c2c1	3010 nM			>1351	> 100000 nM	74 nM		
Fc1ccc(/N=c2\ccn(CCCN3CCCCC3)c3cc(Cl)ccc23)cc1	4780 nM			>271	> 100000 nM	369 nM	Non-toxic	inhibition [1]: inactive
Clc1ccc2/c(=N/c3ccc(-c4ccccc4)cc3)ccn(CCN3CCCC3)c2c1	3460 nM			>900	> 100000 nM	111 nM		IC50 (Plasmodium falciparum [5]): 186 nM; IC50 (Plasmodium falciparum [8]): 177 nM
c1ccc(-c2ccc(/N=c3\ccn(CCCN4CCCCC4)c4cc(-c5cnc6ccccc6c5)ccc34)cc2)cc1	710 nM			143	7680 nM	53.7 nM		Ratio IC50 (Plasmodium berghei [10]): > 10
CCN(CC)CCCn1cc/c(=N\c2ccc(-c3ccccc3)cc2)c2ccc(C(F)(F)F)cc21				>694	> 100000 nM	144 nM		
